In ChEMBL document CHEMBL2146464, “Structure-activity relationship study of nitrosopyrimidines acting as antifungal agents” (Bioorg Med Chem, 2012):
≈ marks a conversion by molar mass, not a printed value. Calls of active or inactive are those of the source. The rule behind the calls is not given here.

Tests used:
Cryptococcus neoformans [1] = test: Antifungal activity against Cryptococcus neoformans ATCC 32264 assessed as growth inhibition at 125 ug/mL after 48 hrs by microplate reader analysis; format: functional; conditions: ATCC 32264, 48 h, read-out: GI
How it was run: (§1)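 Microplate growth-inhibition assay in RPMI-1640, compound at final 250–0.98 µg/mL (DMSO ≤1%). Inoculum 1–5 × 10³ CFU/mL. Sterility and DMSO growth controls included. Percent inhibition is computed from blank-corrected OD relative to the growth control, tested in duplicate.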

Candida tropicalis [2] = test: Antifungal activity against Candida tropicalis assessed as growth inhibition at 62.5 ug/mL by microplate reader analysis; format: functional; conditions: read-out: GI
Cryptococcus neoformans [3] = test: Fungicidal activity against Cryptococcus neoformans ATCC 32264 after 48 hrs by agar plate dilution method; format: functional; conditions: ATCC 32264, 48 h
How it was run: (§2)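 MFC: after the microdilution MIC, material from each clear well was plated onto RPMI-1640 agar buffered with MOPS. Plates incubated at 30 °C and read after 48 h. MFC is the lowest concentration giving total inhibition of visible growth.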

Cryptococcus neoformans [4] = test: Antifungal activity against Cryptococcus neoformans ATCC 32264 after 48 hrs by NCCLS broth microdilution method; format: functional; conditions: ATCC 32264, 48 h, read-out: MIC100
How it was run: (§3)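 Yeast MIC by NCCLS M27-A3 broth microdilution in RPMI-1640 buffered to pH 7.0 with MOPS. Twofold dilutions of 250–0.98 µg/mL, final DMSO ≤1%. Inoculum 1–5 × 10³ CFU/mL. Incubated at 30 °C in a moist dark chamber. Read visually at 48 h. MIC100 is the lowest concentration with no visible growth versus drug-free control.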

Candida tropicalis [5] = test: Antifungal activity against Candida tropicalis assessed as growth inhibition at 7.8 ug/mL by microplate reader analysis; format: functional; conditions: read-out: GI
Aspergillus flavus = test: Antifungal activity against Aspergillus flavus ATCC 9170 at 0.98 to 250 ug/mL by NCCLS broth microdilution method; format: functional, organism-based
How it was run: (§4)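 MIC by broth microdilution per NCCLS M27-A3/M38-A2 in RPMI-1640 buffered to pH 7.0 with MOPS. Twofold dilutions from 250–0.98 µg/mL, final DMSO ≤1%. Inoculum 1–5 × 10³ CFU/mL. Incubated in a moist dark chamber, 30 °C for Aspergillus and 28–30 °C for dermatophytes. Read visually when control growth allowed. Endpoint is the lowest concentration giving total inhibition of visible growth (MIC100).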

Nannizzia gypsea [6] = test: Fungicidal activity against Microsporum gypseum CCC 115 after 48 hrs by agar plate dilution method; format: functional; conditions: CCC 115, 48 h; how it was run: as §2
Trichophyton rubrum [7] = test: Fungicidal activity against Trichophyton rubrum CCC 110 after 48 hrs by agar plate dilution method; format: functional; conditions: CCC 110, 48 h
How it was run: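 Samples from each clear well of the MIC broth microdilution tray were plated onto RPMI-1640 agar buffered with MOPS. That tray had compounds twofold diluted in RPMI (pH 7.0, MOPS) from 250–0.98 µg/mL with inoculum of 1–5 × 10³ CFU/mL, incubated at 28–30 °C for dermatophytes. Plates were incubated at 30 °C and read at 48 h. MFC was taken as the lowest concentration giving total inhibition of visible growth.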

Candida albicans [8] = test: Antifungal activity against Candida albicans ATCC 10231 after 24 hrs by microplate reader analysis; format: functional; conditions: ATCC 10231, 24 h
How it was run: (§5)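 96-well RPMI-1640 wells with compound at final 250–0.98 µg/mL (DMSO ≤1%). Inoculum 100 µL, 1–5 × 10³ CFU/mL, 200 µL final. Each well includes growth (DMSO, no compound) and sterility controls. % inhibition = 100 − (CTW−SCW)/(GCW−SCW) × 100, run in duplicate.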

Candida albicans [9] = test: Antifungal activity against Candida albicans ATCC 10231 assessed as growth inhibition at 15.6 ug/mL after 24 hrs by microplate reader analysis; format: functional; conditions: ATCC 10231, 24 h, read-out: GI; how it was run: as §5
[10] = Acute toxicity in bony fish assessed as mortality at 0.4 ug/mL after 96 hrs; conditions: actinopterygii; read-out: Activity
How it was run: (§6)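 Guppy (Poecilia reticulata) acute static exposure: 10 fish per concentration in 2 L wide-mouthed jars holding the test solution. Compounds were added from […] to give the final concentrations. Dead fish were counted and removed every 24 h, with general condition noted; percentage mortality was scored at 96 h. Two experiments, each in triplicate.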

Candida tropicalis [11] = test: Antifungal activity against Candida tropicalis after 48 hrs by NCCLS broth microdilution method; format: functional; conditions: read-out: MIC100; how it was run: as §3
Cryptococcus neoformans [12] = test: Antifungal activity against Cryptococcus neoformans ATCC 32264 assessed as growth inhibition at 62.5 ug/mL after 48 hrs by microplate reader analysis; format: functional; conditions: ATCC 32264, 48 h, read-out: GI; how it was run: as §1
Cryptococcus neoformans [13] = test: Antifungal activity against Cryptococcus neoformans ATCC 32264 after 48 hrs by microplate reader analysis; format: functional; conditions: ATCC 32264, 48 h; how it was run: as §1
[14] = test system: Trichophyton mentagrophytes; test: Fungicidal activity against Trichophyton mentagrophytes ATCC 9972 after 48 hrs by agar plate dilution method; format: functional; conditions: ATCC 9972, 48 h; how it was run: as §2
Cryptococcus neoformans [15] = test: Antifungal activity against Cryptococcus neoformans ATCC 32264 assessed as growth inhibition at 31.25 ug/mL after 48 hrs by microplate reader analysis; format: functional; conditions: ATCC 32264, 48 h, read-out: GI; how it was run: as §1
Candida tropicalis [16] = test: Antifungal activity against Candida tropicalis assessed as growth inhibition at 250 ug/mL by microplate reader analysis; format: functional; conditions: read-out: GI
Candida albicans [17] = test: Antifungal activity against Candida albicans ATCC 10231 assessed as growth inhibition at 7.8 ug/mL after 24 hrs by microplate reader analysis; format: functional; conditions: ATCC 10231, 24 h, read-out: GI; how it was run: as §5
Candida tropicalis [18] = test: Antifungal activity against Candida tropicalis assessed as growth inhibition at 31.25 ug/mL by microplate reader analysis; format: functional; conditions: read-out: GI
Candida albicans [19] = test: Antifungal activity against Candida albicans ATCC 10231 after 48 hrs by NCCLS broth microdilution method; format: functional; conditions: ATCC 10231, 48 h, read-out: MIC100; how it was run: as §3
Candida tropicalis [20] = test: Antifungal activity against Candida tropicalis by microplate reader analysis; format: functional
Cryptococcus neoformans [21] = test: Antifungal activity against Cryptococcus neoformans ATCC 32264 assessed as growth inhibition at 15.6 ug/mL after 48 hrs by microplate reader analysis; format: functional; conditions: ATCC 32264, 48 h, read-out: GI; how it was run: as §1
Aspergillus fumigatus = test: Antifungal activity against Aspergillus fumigatus ATCC 26934 at 0.98 to 250 ug/mL by NCCLS broth microdilution method; format: functional, organism-based; how it was run: as §4
Candida tropicalis [22] = test: Antifungal activity against Candida tropicalis assessed as growth inhibition at 125 ug/mL by microplate reader analysis; format: functional; conditions: read-out: GI
Cryptococcus neoformans [23] = test: Antifungal activity against Cryptococcus neoformans ATCC 32264 assessed as growth inhibition at 3.9 ug/mL after 48 hrs by microplate reader analysis; format: functional; conditions: ATCC 32264, 48 h, read-out: GI; how it was run: as §1
[24] = Acute toxicity in bony fish assessed as mortality at 1.6 ug/mL after 24 hrs; conditions: actinopterygii; read-out: Activity
Candida albicans [25] = test: Antifungal activity against Candida albicans ATCC 10231 assessed as growth inhibition at 250 ug/mL after 24 hrs by microplate reader analysis; format: functional; conditions: ATCC 10231, 24 h, read-out: GI; how it was run: as §5
Candida albicans [26] = test: Antifungal activity against Candida albicans ATCC 10231 assessed as growth inhibition at 125 ug/mL after 24 hrs by microplate reader analysis; format: functional; conditions: ATCC 10231, 24 h, read-out: GI; how it was run: as §5
Candida albicans [27] = test: Fungicidal activity against Candida albicans ATCC 10231 after 48 hrs by agar plate dilution method; format: functional; conditions: ATCC 10231, 48 h; how it was run: as §2
Candida albicans [28] = test: Antifungal activity against Candida albicans ATCC 10231 assessed as growth inhibition at 31.25 ug/mL after 24 hrs by microplate reader analysis; format: functional; conditions: ATCC 10231, 24 h, read-out: GI; how it was run: as §5
[29] = Acute toxicity in bony fish assessed as mortality at 0.8 ug/mL after 48 hrs; conditions: actinopterygii; read-out: Activity
[30] = Acute toxicity in bony fish assessed as mortality at 5 ug/mL after 96 hrs; conditions: actinopterygii, 96 h; how it was run: as §6
Trichophyton rubrum [31] = test: Antifungal activity against Trichophyton rubrum CCC 110 by NCCLS broth microdilution method; format: functional; conditions: read-out: MIC100; how it was run: as §4
Candida albicans [32] = test: Antifungal activity against Candida albicans ATCC 10231 assessed as growth inhibition at 3.9 ug/mL after 24 hrs by microplate reader analysis; format: functional; conditions: ATCC 10231, 24 h, read-out: GI; how it was run: as §5
Candida tropicalis [33] = test: Antifungal activity against Candida tropicalis assessed as growth inhibition at 3.9 ug/mL by microplate reader analysis; format: functional; conditions: read-out: GI
Cryptococcus neoformans [34] = test: Antifungal activity against Cryptococcus neoformans ATCC 32264 assessed as growth inhibition at 250 ug/mL after 48 hrs by microplate reader analysis; format: functional; conditions: ATCC 32264, 48 h, read-out: GI; how it was run: as §1
Nannizzia gypsea [35] = test: Antifungal activity against Microsporum gypseum CCC 115 by NCCLS broth microdilution method; format: functional; conditions: read-out: MIC100; how it was run: as §4
Candida tropicalis [36] = test: Antifungal activity against Candida tropicalis assessed as growth inhibition at 15.6 ug/mL by microplate reader analysis; format: functional; conditions: read-out: GI
Candida albicans [37] = test: Antifungal activity against Candida albicans ATCC 10231 assessed as growth inhibition at 62.5 ug/mL after 24 hrs by microplate reader analysis; format: functional; conditions: ATCC 10231, 24 h, read-out: GI; how it was run: as §5
[38] = test system: Trichophyton mentagrophytes; test: Antifungal activity against Trichophyton mentagrophytes ATCC 9972 by NCCLS broth microdilution method; format: functional; conditions: read-out: MIC100; how it was run: as §4
Aspergillus niger = test: Antifungal activity against Aspergillus niger ATCC 9029 at 0.98 to 250 ug/mL by NCCLS broth microdilution method; format: functional, organism-based; how it was run: as §4
Candida tropicalis [39] = test: Fungicidal activity against Candida tropicalis after 48 hrs by agar plate dilution method; format: functional; how it was run: as §2
Cryptococcus neoformans [40] = test: Antifungal activity against Cryptococcus neoformans ATCC 32264 assessed as growth inhibition at 7.8 ug/mL after 48 hrs by microplate reader analysis; format: functional; conditions: ATCC 32264, 48 h, read-out: GI; how it was run: as §1

## COc1nc(N)c(N=O)c(OCc2ccccc2)n1
Cryptococcus neoformans [1]
  inhibition of growth at 125 µg/mL: 100%
Candida tropicalis [2]
  inhibition of growth at 62.5 µg/mL: 100%
Cryptococcus neoformans [3]
  MFC: 125 µg/mL (≈ 480 µM)
Cryptococcus neoformans [4]
  MIC: 62.5 µg/mL (≈ 240 µM)
Candida tropicalis [5]
  inhibition of growth at 7.8 µg/mL: 56.7%
Aspergillus flavus
  Activity: inactive
Nannizzia gypsea [6]
  MFC: 62.5 µg/mL (≈ 240 µM)
Trichophyton rubrum [7]
  MFC: 125 µg/mL (≈ 480 µM)
Candida albicans [8]
  MIC50: 7.8 µg/mL (≈ 30 µM)
Candida albicans [9]
  inhibition of growth at 15.6 µg/mL: 99.6%
[10]
  mortality at 96 h, 0.4 ug/mL: 0%
Candida tropicalis [11]
  MIC: 31.2 µg/mL (≈ 120 µM)
Cryptococcus neoformans [12]
  inhibition of growth at 62.5 µg/mL: 100%
Cryptococcus neoformans [13]
  MIC50: 3.9 µg/mL (≈ 15 µM)
[14]
  MFC: 125 µg/mL (≈ 480 µM)
Cryptococcus neoformans [15]
  inhibition of growth at 31.25 µg/mL: 88.1%
Candida tropicalis [16]
  inhibition of growth at 250 µg/mL: 100%
Candida albicans [17]
  inhibition of growth at 7.8 µg/mL: 56.9%
Candida tropicalis [18]
  inhibition of growth at 31.25 µg/mL: 100%
Candida albicans [19]
  MIC: 31.2 µg/mL (≈ 120 µM)
Candida tropicalis [20]
  MIC50: 7.8 µg/mL (≈ 30 µM)
Cryptococcus neoformans [21]
  inhibition of growth at 15.6 µg/mL: 80.2%
Aspergillus fumigatus
  Activity: inactive
Candida tropicalis [22]
  inhibition of growth at 125 µg/mL: 100%
Cryptococcus neoformans [23]
  inhibition of growth at 3.9 µg/mL: 49.2%
[24]
  mortality at 24 h, 1.6 ug/mL: 100%
Candida albicans [25]
  inhibition of growth at 250 µg/mL: 100%
Candida albicans [26]
  inhibition of growth at 125 µg/mL: 100%
Candida albicans [27]
  MFC: 62.5 µg/mL (≈ 240 µM)
Candida albicans [28]
  inhibition of growth at 31.25 µg/mL: 100%
[29]
  mortality at 48 h, 0.8 ug/mL: 100%
[30]
  Activity: Non-toxic
Trichophyton rubrum [31]
  MIC: 125 µg/mL (≈ 480 µM)
Candida albicans [32]
  inhibition of growth at 3.9 µg/mL: 47.2%
Candida tropicalis [33]
  inhibition of growth at 3.9 µg/mL: 19.7%
Cryptococcus neoformans [34]
  inhibition of growth at 250 µg/mL: 100%
Nannizzia gypsea [35]
  MIC: 62.5 µg/mL (≈ 240 µM)
Candida tropicalis [36]
  inhibition of growth at 15.6 µg/mL: 96.7%
Candida albicans [37]
  inhibition of growth at 62.5 µg/mL: 100%
[38]
  MIC: 125 µg/mL (≈ 480 µM)
Aspergillus niger
  Activity: inactive
Candida tropicalis [39]
  MFC: 62.5 µg/mL (≈ 240 µM)
Cryptococcus neoformans [40]
  inhibition of growth at 7.8 µg/mL: 78.1%
